Non-standard residues stand in square brackets, D forms with d. Residues, ends and D or L forms follow the SMILES beside them. *: point of attachment. Orn = NCCC[C@H](N)C(=O)O; 2Furoyl = O=C(c1ccco1)*
What was measured:
[1] = molecular target: T1, Proteinase-activated receptor 2 (Homo sapiens, UniProt P55085); assay: Agonist activity at human PAR2 expressed in HEK293T cells assessed as induction of Galphaq-stimulated IP1 formation incubated for 2 hrs by FRET assay; type: functional, cell-based, HEK-293T
T1 sequence (P55085 whole entry): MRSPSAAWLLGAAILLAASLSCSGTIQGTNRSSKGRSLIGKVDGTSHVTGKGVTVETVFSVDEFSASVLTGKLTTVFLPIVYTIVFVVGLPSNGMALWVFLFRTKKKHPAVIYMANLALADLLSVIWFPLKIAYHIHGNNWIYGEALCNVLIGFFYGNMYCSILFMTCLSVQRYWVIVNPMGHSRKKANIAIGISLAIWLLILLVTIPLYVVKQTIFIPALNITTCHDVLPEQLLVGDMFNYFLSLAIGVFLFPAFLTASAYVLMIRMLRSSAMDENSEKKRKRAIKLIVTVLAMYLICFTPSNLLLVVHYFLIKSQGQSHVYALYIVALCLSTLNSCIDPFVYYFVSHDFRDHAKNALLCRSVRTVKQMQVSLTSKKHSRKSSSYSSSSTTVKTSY
Method in brief: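 Gq activation via PAR2 in HEK293 cells, read as IP1 accumulation by FRET (IP-One). For curves without a plateau, the value given is efficacy at 30 μM. Data are mean ± SEM of at least three independent experiments, each performed in duplicate.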

[2] = molecular target: T1, Proteinase-activated receptor 2; assay: Agonist activity at PK1-tagged PAR2 (unknown origin) expressed in HEK293 cells assessed as induction of beta-arrestin recruitment incubated for 90 mins by Pathhunter chemiluminescent assay; type: cell-based
Method in brief: (§1)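 PathHunter enzyme-complementation read-out of β-arrestin-2 recruitment to PAR2 in HEK293 cells. Efficacy is expressed relative to reference 2f-LIGRLO-NH2. Data are mean ± SEM of at least three independent experiments run in duplicate.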

[3] = molecular target: T1, Proteinase-activated receptor 2; assay: Agonist activity at PK1-tagged PAR2 (unknown origin) expressed in HEK293 cells assessed as induction of beta-arrestin recruitment at 30 uM incubated for 90 mins by Pathhunter chemiluminescent assay relative to 2f-LIGRLO-NH2; type: cell-based; conditions: 1.5 h; method in brief: as §1
[4] = Metabolic stability in Sprague-Dawley rat liver microsomes assessed as CYP450-mediated drug degradation at 20 uM measured up to 60 mins in presence of NADPH by LC-MS analysis; conditions: 1 h
[5] = Stability in rat plasma measured up to 4 hrs by LC-MS analysis; type: ADME, cell-free
Method in brief: (§2)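 Ligand was incubated in rat plasma and sampled at set time points up to 4 h. Samples were analysed by LC–MS. Standard-corrected peak areas are expressed as % of t = 0 min, mean ± SEM (n ≥ 3).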

[6] = molecular target: T1, Proteinase-activated receptor 2; assay: Agonist activity at PK1-tagged PAR2 (unknown origin) expressed in HEK293 cells assessed as induction of beta-arrestin recruitment incubated for 90 mins by Pathhunter chemiluminescent assay relative to 2f-LIGRLO-NH2; type: cell-based; conditions: 1.5 h; method in brief: as §1
[7] = Stability in rat plasma assessed as drug degradation after 1 hr by LC-MS analysis; type: ADME, cell-free; method in brief: as §2

SMILES | EC50 ([1]; hek-293t) | EC50 ([2]; hek293) | EC50 ([1]; read-out: EC50) [nM] | Emax at 30 µM [3] [%] | Stability [4] | Stability [5] | EC50 ([2]; read-out: EC50) [nM] | Emax [6] [%] | Stability [7]
NC(=O)Cc1ccccc1CNC(=O)[C@H](Cc1ccccc1)NC(=O)c1ccno1 |  |  | 1900 | 32 |  |  |  |  | 
Cc1cc(C(=O)N[C@@H](CC2CCCCC2)C(=O)NCc2ccccc2CC(N)=O)on1 |  |  | 640 |  | Stable | Stable | 8900 | 95 | 
NC(=O)Cc1ccccc1CNC(=O)[C@H](CC1CCCCC1)NC(=O)c1ccno1 |  |  | 590 |  | Stable | Stable | 6000 | 65 | 
CC[C@H](C)[C@H](NC(=O)[C@H](CC(C)C)NC(=O)c1ccco1)C(=O)NCC(=O)N[C@@H](CCCN=C(N)N)C(=O)N[C@@H](CC(C)C)C(=O)N[C@@H](CCCN)C(N)=O (2Furoyl-LIGRL[Orn]-NH2) |  |  | 150 |  | Stable |  | 430 |  | Unstable

More lines, now with the values ahead:

EC50 ([1]; hek-293t) | EC50 ([2]; hek293) | EC50 ([1]; read-out: EC50) [nM] | Emax at 30 µM [3] [%] | Stability [4] | Stability [5] | EC50 ([2]; read-out: EC50) [nM] | Emax [6] [%] | Stability [7] | SMILES
Not Active | Not Active |  |  |  |  |  |  |  | NC(=O)Cc1ccccc1CNC(=O)Cc1ccccc1CNC(=O)c1ccno1
 |  |  |  |  |  |  | 100 |  | CC[C@H](C)[C@H](NC(=O)[C@H](CC(C)C)NC(=O)c1ccco1)C(=O)NCC(=O)N[C@@H](CCCNC(=N)N)C(=O)N[C@@H](CC(C)C)C(=O)N[C@@H](CCCN)C(N)=O (2Furoyl-LIGRL[Orn]-NH2)

Reference: ChEMBL document CHEMBL4616713, “Discovery of Novel Nonpeptidic PAR2 Ligands” (ACS Med Chem Lett, 2020)
